Measurements gathered from unrelated publications.
Each line is one published result; the experiments were not run side by side. Values after ≈ are worked out from the molar mass of the structure shown.

COc1ccc2c(C(=O)c3c(F)c(F)c(F)c(F)c3F)c(-c3ccc(OC)c(O)c3)[nH]c2c1 — IC50 (tubulin polymerisation, inhibitor, absorbance): > 20000 nM
O=C1C(Br)=C(Br)C(=O)c2ccccc21 — MIC (Nakaseomyces glabratus; microbial growth, broth dilution; ATCC2001; 24 h): 6.25 µg/mL (≈ 19.8 µM)
CC(C)=CCC/C(C)=C/CO — MFC (Cryptococcus neoformans; microbial killing, broth dilution; clinical isolate): 800 µg/mL (≈ 5190 µM)
Cc1nn(-c2ccccc2)c2c1C(c1ccc(Cl)cc1)N(C(=O)c1ccncc1)N2 (centres unmarked) — MIC (Cryptococcus neoformans; microbial growth; clinical isolate): 32 µg/mL (≈ 76.9 µM)
COC1=CC(=O)c2ccccc2C1=O — MIC (Nakaseomyces glabratus; microbial growth, broth dilution; ATCC2001; 24 h): 25 µg/mL (≈ 133 µM)
C=CCc1ccc(O)c(OC)c1 — MFC (Cryptococcus neoformans; microbial killing, broth dilution; clinical isolate): 400 µg/mL (≈ 2440 µM)
Nc1ccc(/C=C/C(=O)N2CCc3c(oc4c(-c5ccc(F)cc5)cc(-c5ccc(C(=O)N6C[C@@H]7[C@H](C6)C7(F)F)nn5)cc34)C2)cn1 — IC50 (ASPC1; cell growth or viability, CCK-8; 72 h): 260 nM
C=C(F)C(=O)N1CCN(c2nc(OC[C@@H]3CCCN3C)nc3c2CCN(c2cccc4cccc(Cl)c24)C3)C[C@@H]1CC#N — IC50 (SW756; cell growth or viability, ATP luminescence): 888 nM
Cc1nn(-c2ccccc2)c2c1C(c1cncs1)N(C(=O)c1ccncc1)N2 (centres unmarked) — MIC (Cryptococcus neoformans; microbial growth; clinical isolate): 64 µg/mL (≈ 165 µM)
C=CC(=O)NC1CCN(c2ncc3ncnc(Nc4ccc(Oc5ccc6c(c5)ncn6C)c(C)c4)c3n2)CC1 — EC50 (SNU-182; cell growth or viability): 0.191 nM
Cc1nn(-c2ccccc2)c2c1C(c1ccc(O)cc1)N(C(=O)c1ccncc1)N2 (centres unmarked) — MIC (Cryptococcus neoformans; microbial growth; clinical isolate): > 100 µg/mL
C=CC(=O)N1CCN(c2nc(=O)n(-c3c(C)ccnc3C(C)C)c3nc(-c4c(O)cccc4F)c(F)cc23)[C@@H](C)C1 — IC50 (ASPC1; cell growth or viability, ATP luminescence): > 10000 nM
Cc1nn(-c2ccccc2)c2c1C(c1ccc([N+](=O)[O-])cc1)N(C(=O)c1ccncc1)N2 (centres unmarked) — MIC (Cryptococcus neoformans; microbial growth; clinical isolate): 64 µg/mL (≈ 150 µM)
COc1cc2nc(N3CCN(C(=O)C4COc5ccccc5O4)CC3)nc(N)c2cc1OC (centres unmarked) — IC50 (CNE-2; cell growth or viability, MTT; 48 h): 30700 nM
